Assays:
PC-12 [1] = test: Induction of apoptosis in rat PC12 cells assessed as length of migrated cell nucleus at 1 mM after 3 hrs by comet assay; assay type: toxicity, cell-based; conditions: pc-12, 3 h, 1000 µM
How it was run: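 PC12 cells (5×10^5/well in PBS(-)) exposed to 1.0 mM final compound for 3 h at 37 °C. Cells embedded in low-melt agarose, lysed 1 h at 4 °C, then alkaline unwinding 30 min. Electrophoresed at 15 V for 30 min and stained with SYBR Green. 200 cells scored per sample under fluorescence at ×200. Whole comet length measured with an ocular micrometer.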

PC-12 [2] = test: Cytotoxicity against rat PC12 cells assessed as effect on cell viability at 0.01 mM after 48 hrs by tetrazolium/formazan assay; assay type: cell-based; conditions: pc-12, 48 h, 10 µM
How it was run: (§1)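 PC12 cells in log growth, seeded at 3×10^5 cells/mL in serum-containing DMEM. After 24 h, medium replaced with the derivative diluted in serum-free DMEM. After 48 h exposure, CCK-8 (WST tetrazolium) added for 4 h at 37 °C. A490 read and viability expressed as % of untreated control. Means ± S.E., n = 3-6. Dunnett test after ANOVA.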

PC-12 [3] = test: Cytotoxicity against rat PC12 cells assessed as effect on cell viability at 1 mM after 48 hrs by tetrazolium/formazan assay; conditions: pc-12, 48 h, 1000 µM
PC-12 [4] = test: Cytotoxicity against rat PC12 cells assessed as effect on cell viability at 0.05 to 1 mM after 48 hrs by tetrazolium/formazan assay; assay type: cell-based; conditions: pc-12, 48 h, 1000 µM; how it was run: as §1
PC-12 [5] = test: Cytotoxicity against rat PC12 cells assessed as effect on cell viability at 0.5 mM after 48 hrs by tetrazolium/formazan assay; conditions: pc-12, 48 h, 500 µM
[6] = target: T1, Amine oxidase [flavin-containing] B (Homo sapiens, UniProt P27338); test: Inhibition of MAOB at 100 nM after 60 mins using benylamine as substrate relative to control; set-up: scale not given: the % may be the effect or the level left; conditions: 1 h
T1 sequence (P27338 whole entry): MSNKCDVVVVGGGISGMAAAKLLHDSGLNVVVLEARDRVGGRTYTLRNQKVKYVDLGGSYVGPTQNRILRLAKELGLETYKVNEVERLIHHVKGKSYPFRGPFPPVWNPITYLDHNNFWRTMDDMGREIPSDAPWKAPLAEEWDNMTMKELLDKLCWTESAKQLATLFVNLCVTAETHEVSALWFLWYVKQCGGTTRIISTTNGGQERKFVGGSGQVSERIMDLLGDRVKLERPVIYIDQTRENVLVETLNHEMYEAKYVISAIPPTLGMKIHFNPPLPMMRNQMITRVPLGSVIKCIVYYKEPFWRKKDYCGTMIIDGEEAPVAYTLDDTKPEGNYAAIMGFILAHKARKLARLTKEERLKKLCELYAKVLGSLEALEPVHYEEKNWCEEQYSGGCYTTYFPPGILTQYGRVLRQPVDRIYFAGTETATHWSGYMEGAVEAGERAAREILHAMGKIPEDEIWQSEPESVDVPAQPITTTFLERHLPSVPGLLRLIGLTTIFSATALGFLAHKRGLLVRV

[7] = target: T1, Amine oxidase [flavin-containing] B; test: Inhibition of MAOB at 100 nM after 60 mins using tyramine as substrate relative to control; set-up: scale not given: the % may be the effect or the level left; conditions: 1 h
[8] = target: T2, Amine oxidase [flavin-containing] A (Homo sapiens, UniProt P21397); test: Inhibition of MAOA at 100 nM after 60 mins using tyramine as substrate relative to control; set-up: scale not given: the % may be the effect or the level left; conditions: 1 h
T2 sequence (P21397 whole entry): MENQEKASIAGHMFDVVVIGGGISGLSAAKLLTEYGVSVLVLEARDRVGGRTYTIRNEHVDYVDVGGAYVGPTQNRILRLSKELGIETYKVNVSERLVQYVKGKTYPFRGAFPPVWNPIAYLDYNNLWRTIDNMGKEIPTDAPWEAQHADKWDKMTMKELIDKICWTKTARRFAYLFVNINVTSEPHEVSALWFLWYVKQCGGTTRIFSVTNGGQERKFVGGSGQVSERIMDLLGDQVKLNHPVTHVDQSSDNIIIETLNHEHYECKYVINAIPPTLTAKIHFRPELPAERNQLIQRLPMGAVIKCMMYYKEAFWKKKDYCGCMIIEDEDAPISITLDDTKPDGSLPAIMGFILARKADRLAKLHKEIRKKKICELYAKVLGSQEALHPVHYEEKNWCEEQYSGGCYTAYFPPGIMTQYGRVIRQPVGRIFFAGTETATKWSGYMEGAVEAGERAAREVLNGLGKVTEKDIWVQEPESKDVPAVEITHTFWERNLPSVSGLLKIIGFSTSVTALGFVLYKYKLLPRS
How it was run: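 MAO-A enzyme (10 µg/mL) incubated with 0.5 mM tyramine and 100 nM compound for 60 min at 37 °C. H2O2 formed was detected with a peroxidase-coupled fluorogenic kit (ex 530/em 590 nm). Activity expressed as % of vehicle control. Means ± S.E., n = 8.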

Structure (SMILES): CCCCCCC1NCCc2ccccc21 (stereo unspecified)
- Activity (PC-12 [1]): 150 um
- Activity (PC-12 [2]): Non-toxic
- Activity (PC-12 [3]): Toxic
- Activity (PC-12 [4]): Toxic
- Activity (PC-12 [5]): Toxic

Structure (SMILES): CCC1NCCc2ccccc21 (stereo unspecified)
- Activity (PC-12 [3]): Toxic
- Activity (PC-12 [5]): Toxic

Structure (SMILES): C[n+]1ccc(-c2ccccc2)cc1.[Cl-]
- Activity (PC-12 [1]): 60 um

Structure (SMILES): c1ccc2c(c1)CCNC2C1CC1 (stereo unspecified)
- Activity (PC-12 [2]): Non-toxic
- Activity (PC-12 [5]): Toxic

Structure (SMILES): CCCC1NCCc2ccccc21 (stereo unspecified)
- Activity (PC-12 [3]): Toxic
- Activity (PC-12 [5]): Toxic

Structure (SMILES): CCCCC1NCCc2ccccc21 (stereo unspecified)
- Activity (PC-12 [3]): Toxic
- Activity (PC-12 [5]): Toxic

Structure (SMILES): C#CCN1CCc2ccccc2C1C1CC1 (stereo unspecified)
- Activity at 0.1 µM [6]: 97.5%
- Activity at 0.1 µM [7]: 98.4%
- Activity at 0.1 µM [8]: 96.2%

Structure (SMILES): C#CCN1CCc2ccccc2C1C (stereo unspecified)
- Activity at 0.1 µM [6]: 99.4%
- Activity at 0.1 µM [7]: 101%
- Activity at 0.1 µM [8]: 97.5%

Structure (SMILES): CCCCCC1NCCc2ccccc21 (stereo unspecified)
- Activity (PC-12 [3]): Toxic
- Activity (PC-12 [5]): Toxic

Structure (SMILES): c1ccc2c(c1)CCNC2C1CCCCC1 (stereo unspecified)
- Activity (PC-12 [1]): 120 um
- Activity (PC-12 [2]): Non-toxic
- Activity (PC-12 [4]): Toxic
- Activity (PC-12 [5]): Toxic

Structure (SMILES): c1ccc2c(c1)CCNC2C1CCCC1 (stereo unspecified)
- Activity (PC-12 [2]): Non-toxic
- Activity (PC-12 [5]): Toxic

Structure (SMILES): C#CCN(C)[C@H](C)Cc1ccccc1 [SELEGILINE]
- Activity at 0.1 µM [8]: 94.2%

Structure (SMILES): c1ccc2c(c1)CCNC2C1CCC1 (stereo unspecified)
- Activity (PC-12 [2]): Non-toxic
- Activity (PC-12 [5]): Toxic

From ChEMBL document CHEMBL1154063, “Facile synthesis and in vitro properties of 1-alkyl- and 1-alkyl-N-propargyl-1,2,3,4-tetrahydroisoquinoline derivatives on PC12 cells” (Eur J Med Chem, 2009)
